From ChEMBL document CHEMBL5653631, “A Potent and Selective ULK1 Inhibitor Suppresses Autophagy and Sensitizes Cancer Cells to Nutrient Stress” (iScience, 2018)
Values belong to the compound of their own block, whether it stands above or below them.

Key:
[1] = biological target: Vascular endothelial growth factor receptor 1 (Homo sapiens) (UniProt P17948); assay: Inhibition of human recombinant FLT1 at 500 nM in presence of ATP by radiometric assay relative to control
[2] = biological target: Proto-oncogene tyrosine-protein kinase Src (Homo sapiens) (UniProt P12931); assay: Inhibition of human recombinant SRC at 500 nM related to control ULK1
Sequence of Proto-oncogene tyrosine-protein kinase Src (Homo sapiens) (P12931 2-536 limits assumed): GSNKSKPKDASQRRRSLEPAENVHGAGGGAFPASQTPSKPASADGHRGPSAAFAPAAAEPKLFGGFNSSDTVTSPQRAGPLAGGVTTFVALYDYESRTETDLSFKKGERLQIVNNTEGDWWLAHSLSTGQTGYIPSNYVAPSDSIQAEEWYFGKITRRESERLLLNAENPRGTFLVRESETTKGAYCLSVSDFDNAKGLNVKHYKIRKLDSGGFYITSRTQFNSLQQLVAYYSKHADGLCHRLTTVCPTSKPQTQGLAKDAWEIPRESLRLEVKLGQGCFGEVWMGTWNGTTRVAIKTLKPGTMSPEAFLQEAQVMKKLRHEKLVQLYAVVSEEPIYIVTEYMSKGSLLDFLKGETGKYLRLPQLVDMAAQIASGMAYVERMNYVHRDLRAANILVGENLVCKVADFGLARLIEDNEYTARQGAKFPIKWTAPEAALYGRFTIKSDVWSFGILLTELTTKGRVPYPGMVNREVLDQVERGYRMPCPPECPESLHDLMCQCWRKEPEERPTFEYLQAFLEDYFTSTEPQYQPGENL

[3] = biological target: NT-3 growth factor receptor (Homo sapiens) (UniProt Q16288); assay: Inhibition of human recombinant TRKC at 500 nM in presence of ATP by radiometric assay relative to control
[4] = biological target: Angiopoietin-1 receptor (Homo sapiens) (UniProt Q02763); assay: Inhibition of human recombinant Tie2 at 40 nM in presence of ATP by radiometric assay relative to control
Sequence of Angiopoietin-1 receptor (Homo sapiens) (Q02763 whole entry): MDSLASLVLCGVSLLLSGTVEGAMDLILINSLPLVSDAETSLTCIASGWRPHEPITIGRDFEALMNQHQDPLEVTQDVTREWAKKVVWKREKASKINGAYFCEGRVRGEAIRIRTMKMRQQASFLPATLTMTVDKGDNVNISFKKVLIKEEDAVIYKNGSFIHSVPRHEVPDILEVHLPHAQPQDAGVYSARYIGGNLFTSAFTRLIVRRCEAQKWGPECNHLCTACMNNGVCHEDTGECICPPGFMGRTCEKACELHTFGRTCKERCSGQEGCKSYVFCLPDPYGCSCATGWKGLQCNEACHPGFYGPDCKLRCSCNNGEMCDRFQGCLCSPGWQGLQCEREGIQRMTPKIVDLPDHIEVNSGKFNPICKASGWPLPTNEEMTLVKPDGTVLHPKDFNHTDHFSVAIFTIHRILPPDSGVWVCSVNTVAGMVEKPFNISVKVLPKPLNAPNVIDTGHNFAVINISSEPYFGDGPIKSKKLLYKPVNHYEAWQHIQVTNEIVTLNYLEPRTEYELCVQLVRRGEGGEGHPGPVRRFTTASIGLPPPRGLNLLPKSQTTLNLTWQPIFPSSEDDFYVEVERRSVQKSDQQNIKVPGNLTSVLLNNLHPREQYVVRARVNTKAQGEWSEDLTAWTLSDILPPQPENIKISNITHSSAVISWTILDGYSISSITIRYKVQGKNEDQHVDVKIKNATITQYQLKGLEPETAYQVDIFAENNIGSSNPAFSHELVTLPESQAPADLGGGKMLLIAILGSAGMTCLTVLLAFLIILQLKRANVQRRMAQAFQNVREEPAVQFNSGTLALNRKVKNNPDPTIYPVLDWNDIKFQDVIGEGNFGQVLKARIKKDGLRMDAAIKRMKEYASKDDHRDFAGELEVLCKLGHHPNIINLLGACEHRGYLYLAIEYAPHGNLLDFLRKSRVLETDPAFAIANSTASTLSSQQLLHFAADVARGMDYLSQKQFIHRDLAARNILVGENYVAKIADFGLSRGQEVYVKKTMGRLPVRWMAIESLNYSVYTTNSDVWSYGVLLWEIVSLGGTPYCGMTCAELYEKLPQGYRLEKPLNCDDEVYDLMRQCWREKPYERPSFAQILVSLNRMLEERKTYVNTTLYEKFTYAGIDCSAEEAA

[5] = biological target: T1, Bone morphogenetic protein receptor type-2 (Homo sapiens) (UniProt Q13873); assay: Inhibition of human recombinant BMPR2 at 40 nM in presence of ATP by radiometric assay relative to control
T1 sequence (whole entry): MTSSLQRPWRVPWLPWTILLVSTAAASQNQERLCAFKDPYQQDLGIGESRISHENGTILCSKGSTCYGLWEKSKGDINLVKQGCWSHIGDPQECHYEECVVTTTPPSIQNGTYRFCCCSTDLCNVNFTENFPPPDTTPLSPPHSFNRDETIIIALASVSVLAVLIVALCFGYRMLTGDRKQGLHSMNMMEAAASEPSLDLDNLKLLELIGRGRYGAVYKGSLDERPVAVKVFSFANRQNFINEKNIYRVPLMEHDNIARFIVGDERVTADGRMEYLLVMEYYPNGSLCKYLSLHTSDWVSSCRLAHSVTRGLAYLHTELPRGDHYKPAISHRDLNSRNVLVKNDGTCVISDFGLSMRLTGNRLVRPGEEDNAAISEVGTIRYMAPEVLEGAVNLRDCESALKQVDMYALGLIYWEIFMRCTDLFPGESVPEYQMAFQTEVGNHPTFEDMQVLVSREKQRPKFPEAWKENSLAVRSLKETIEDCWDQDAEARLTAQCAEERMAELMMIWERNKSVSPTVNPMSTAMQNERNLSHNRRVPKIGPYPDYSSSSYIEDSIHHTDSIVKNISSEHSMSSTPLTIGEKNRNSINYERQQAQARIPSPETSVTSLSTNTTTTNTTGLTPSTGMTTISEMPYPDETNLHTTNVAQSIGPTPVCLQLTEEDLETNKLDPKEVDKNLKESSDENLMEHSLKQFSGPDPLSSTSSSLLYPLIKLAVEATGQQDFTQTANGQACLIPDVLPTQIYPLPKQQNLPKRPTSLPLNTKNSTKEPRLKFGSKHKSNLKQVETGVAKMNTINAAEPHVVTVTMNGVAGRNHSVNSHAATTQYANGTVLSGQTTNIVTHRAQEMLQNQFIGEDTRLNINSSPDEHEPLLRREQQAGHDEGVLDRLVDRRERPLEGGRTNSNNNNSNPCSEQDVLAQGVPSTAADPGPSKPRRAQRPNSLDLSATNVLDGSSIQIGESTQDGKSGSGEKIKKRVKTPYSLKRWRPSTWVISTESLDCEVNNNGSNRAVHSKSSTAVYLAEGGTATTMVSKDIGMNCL

[6] = biological target: T2, Serine/threonine-protein kinase Nek2 (Homo sapiens) (UniProt P51955); assay: Inhibition of human recombinant NEK2 at 40 nM in presence of ATP by radiometric assay relative to control
T2 sequence (whole entry): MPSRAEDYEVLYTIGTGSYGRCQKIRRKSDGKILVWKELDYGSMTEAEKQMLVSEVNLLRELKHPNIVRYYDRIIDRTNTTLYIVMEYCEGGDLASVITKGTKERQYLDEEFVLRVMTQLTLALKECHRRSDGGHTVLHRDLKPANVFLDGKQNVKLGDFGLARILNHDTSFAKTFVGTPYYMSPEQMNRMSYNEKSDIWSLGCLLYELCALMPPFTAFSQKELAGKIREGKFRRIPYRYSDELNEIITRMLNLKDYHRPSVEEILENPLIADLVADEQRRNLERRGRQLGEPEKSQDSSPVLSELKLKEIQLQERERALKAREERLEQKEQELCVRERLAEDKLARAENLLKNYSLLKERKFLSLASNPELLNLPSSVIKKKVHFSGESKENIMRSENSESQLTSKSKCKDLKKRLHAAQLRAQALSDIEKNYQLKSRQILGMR

[7] = biological target: Serine/threonine-protein kinase PLK3 (Homo sapiens) (UniProt Q9H4B4); assay: Inhibition of human recombinant PLK3 at 15 nM in presence of ATP by radiometric assay relative to control
Sequence of Serine/threonine-protein kinase PLK3 (Homo sapiens) (Q9H4B4 whole entry, looked up): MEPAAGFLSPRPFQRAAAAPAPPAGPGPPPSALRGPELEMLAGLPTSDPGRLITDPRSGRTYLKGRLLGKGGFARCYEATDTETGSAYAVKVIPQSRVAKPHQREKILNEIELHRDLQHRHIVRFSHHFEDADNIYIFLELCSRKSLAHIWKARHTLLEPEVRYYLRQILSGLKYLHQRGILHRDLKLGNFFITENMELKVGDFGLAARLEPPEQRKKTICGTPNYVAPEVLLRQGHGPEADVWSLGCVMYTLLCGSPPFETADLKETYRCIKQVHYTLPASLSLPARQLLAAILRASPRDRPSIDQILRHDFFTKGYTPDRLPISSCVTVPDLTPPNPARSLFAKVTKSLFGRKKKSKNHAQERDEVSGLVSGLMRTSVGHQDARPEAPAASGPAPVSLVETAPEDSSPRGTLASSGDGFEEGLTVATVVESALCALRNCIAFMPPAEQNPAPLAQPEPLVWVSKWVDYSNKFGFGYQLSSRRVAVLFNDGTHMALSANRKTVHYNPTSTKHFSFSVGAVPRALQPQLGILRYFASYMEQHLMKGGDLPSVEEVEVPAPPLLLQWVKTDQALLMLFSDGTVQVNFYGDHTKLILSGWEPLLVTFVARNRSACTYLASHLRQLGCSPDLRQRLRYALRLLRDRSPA

[8] = biological target: Myosin light chain kinase 2, skeletal/cardiac muscle (Homo sapiens) (UniProt Q9H1R3); assay: Inhibition of human recombinant skMLCK at 15 nM in presence of ATP by radiometric assay relative to control
Sequence of Myosin light chain kinase 2, skeletal/cardiac muscle (Homo sapiens) (Q9H1R3 whole entry): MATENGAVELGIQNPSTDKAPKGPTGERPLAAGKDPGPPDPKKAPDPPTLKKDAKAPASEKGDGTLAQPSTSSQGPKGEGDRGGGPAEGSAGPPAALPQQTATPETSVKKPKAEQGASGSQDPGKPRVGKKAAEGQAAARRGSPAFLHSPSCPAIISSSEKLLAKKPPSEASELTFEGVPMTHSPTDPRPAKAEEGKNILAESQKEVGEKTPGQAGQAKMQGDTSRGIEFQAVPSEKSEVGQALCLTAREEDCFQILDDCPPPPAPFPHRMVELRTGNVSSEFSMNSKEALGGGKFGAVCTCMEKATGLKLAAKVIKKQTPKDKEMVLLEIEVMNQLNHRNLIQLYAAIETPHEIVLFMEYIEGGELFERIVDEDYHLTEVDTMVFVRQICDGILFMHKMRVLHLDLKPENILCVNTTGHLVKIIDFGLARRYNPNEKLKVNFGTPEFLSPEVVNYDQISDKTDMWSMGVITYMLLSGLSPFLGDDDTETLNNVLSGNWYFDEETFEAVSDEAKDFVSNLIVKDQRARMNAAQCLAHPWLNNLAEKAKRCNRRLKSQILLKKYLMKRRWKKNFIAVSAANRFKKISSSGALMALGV

[9] = biological target: Protein-tyrosine kinase 6 (Homo sapiens) (UniProt Q13882); assay: Inhibition of human recombinant BRK at 15 nM in presence of ATP by radiometric assay relative to control
Sequence of Protein-tyrosine kinase 6 (Homo sapiens) (Q13882 whole entry, looked up): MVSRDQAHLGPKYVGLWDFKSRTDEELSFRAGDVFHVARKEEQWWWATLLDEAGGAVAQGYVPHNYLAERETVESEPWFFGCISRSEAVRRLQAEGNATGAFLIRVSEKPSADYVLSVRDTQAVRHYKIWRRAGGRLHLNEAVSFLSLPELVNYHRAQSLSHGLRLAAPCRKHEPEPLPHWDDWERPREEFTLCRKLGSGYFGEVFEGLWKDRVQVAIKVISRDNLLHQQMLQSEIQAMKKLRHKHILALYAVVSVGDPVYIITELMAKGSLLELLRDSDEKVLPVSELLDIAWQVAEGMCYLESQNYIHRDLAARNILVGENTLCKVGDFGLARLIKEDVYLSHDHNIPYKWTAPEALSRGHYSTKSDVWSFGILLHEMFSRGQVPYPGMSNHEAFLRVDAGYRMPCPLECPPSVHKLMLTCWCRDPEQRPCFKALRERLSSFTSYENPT
How it was run: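 Part of a radiometric in vitro activity panel of 327 recombinant human kinases. Each kinase was tested in duplicate at one inhibitor concentration. Activity remaining was expressed as a percentage of the vehicle control, and percent inhibition was taken as 100 minus that value.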

Sequence of Vascular endothelial growth factor receptor 1 (Homo sapiens) (P17948 whole entry): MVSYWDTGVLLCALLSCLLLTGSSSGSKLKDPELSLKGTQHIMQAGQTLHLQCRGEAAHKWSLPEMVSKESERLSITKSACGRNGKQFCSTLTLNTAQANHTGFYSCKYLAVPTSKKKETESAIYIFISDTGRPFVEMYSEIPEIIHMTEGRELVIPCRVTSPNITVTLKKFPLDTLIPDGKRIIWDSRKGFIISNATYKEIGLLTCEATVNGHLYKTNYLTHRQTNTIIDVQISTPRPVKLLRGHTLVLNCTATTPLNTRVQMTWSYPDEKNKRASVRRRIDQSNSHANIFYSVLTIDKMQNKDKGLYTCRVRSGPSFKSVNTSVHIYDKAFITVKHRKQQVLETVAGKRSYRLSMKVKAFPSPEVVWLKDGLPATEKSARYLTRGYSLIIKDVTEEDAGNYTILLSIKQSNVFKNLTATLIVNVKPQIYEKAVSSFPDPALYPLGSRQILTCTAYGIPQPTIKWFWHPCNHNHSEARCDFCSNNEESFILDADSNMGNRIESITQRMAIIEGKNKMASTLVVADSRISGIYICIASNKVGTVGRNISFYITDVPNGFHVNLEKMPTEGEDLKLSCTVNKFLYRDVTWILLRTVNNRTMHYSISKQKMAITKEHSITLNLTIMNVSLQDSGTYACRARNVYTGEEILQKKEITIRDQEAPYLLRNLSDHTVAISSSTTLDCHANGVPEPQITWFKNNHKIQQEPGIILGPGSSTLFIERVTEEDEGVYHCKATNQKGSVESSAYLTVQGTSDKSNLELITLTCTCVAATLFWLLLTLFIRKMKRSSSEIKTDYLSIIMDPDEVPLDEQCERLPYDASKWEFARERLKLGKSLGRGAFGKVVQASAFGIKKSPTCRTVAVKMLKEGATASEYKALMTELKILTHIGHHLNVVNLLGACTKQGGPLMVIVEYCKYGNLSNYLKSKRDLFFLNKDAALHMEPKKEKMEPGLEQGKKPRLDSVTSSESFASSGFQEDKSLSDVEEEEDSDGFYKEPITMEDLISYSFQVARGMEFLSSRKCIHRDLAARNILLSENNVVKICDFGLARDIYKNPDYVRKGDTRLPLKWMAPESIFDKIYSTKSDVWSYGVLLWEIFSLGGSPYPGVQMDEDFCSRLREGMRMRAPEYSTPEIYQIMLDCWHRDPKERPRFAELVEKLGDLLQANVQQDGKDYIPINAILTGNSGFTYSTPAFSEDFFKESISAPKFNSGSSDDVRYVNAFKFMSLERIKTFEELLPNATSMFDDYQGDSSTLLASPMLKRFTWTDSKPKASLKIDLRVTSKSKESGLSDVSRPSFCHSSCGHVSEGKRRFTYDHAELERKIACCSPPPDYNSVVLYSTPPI

- inhibition [1]: 2%
- fold change (FC) [2]: 0.26
- inhibition [3]: 0%
Structure (SMILES): CNC(=O)c1ccccc1Oc1nc(Nc2cc(OC)c(OC)c(OC)c2)ncc1Br

- inhibition [4]: 0%
- inhibition [5]: 6%
- inhibition [6]: 0%
Structure (SMILES): O=C(N[C@@H](C1CC1)C(F)(F)F)c1cc(-c2cnn3cc(-c4ccc(F)cc4)cnc23)cs1

- inhibition [7]: 3%
- inhibition [8]: 11%
- inhibition [9]: 8%
Structure (SMILES): CC(C)[C@H](NC(=O)c1cc(-c2cnn3cc(-c4ccc(OCCN5CCCCC5)cc4)cnc23)cs1)C(F)(F)F
